Measured values as given in ChEMBL document CHEMBL1156736, “Multidentate small-molecule inhibitors of vaccinia H1-related (VHR) phosphatase decrease proliferation of cervix cancer cells” (J Med Chem, 2009).
Calls of active or inactive are those of the source. The rule behind the calls is not given here.

Tests used:
[1] = molecular target: T1, Dual specificity protein phosphatase 3 (Homo sapiens, UniProt P51452); test: Inhibition of recombinant vaccina H1-related phosphatase expressed in Escherichia coli by Michaelis-Menten kinetic studies
T1 sequence (P51452 whole entry, the tested form may be a part): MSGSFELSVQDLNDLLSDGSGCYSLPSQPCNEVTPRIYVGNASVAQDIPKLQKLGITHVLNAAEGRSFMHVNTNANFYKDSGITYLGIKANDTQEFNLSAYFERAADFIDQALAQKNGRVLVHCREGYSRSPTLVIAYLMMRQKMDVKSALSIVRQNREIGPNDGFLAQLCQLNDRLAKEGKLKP
Summary of the method: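 E. coli-expressed VHR (GST-fusion, thrombin-cleaved, gel-filtered) preincubated 10 min with several fixed inhibitor concentrations in Bis-Tris pH 6.0 buffer with DTT and 5% DMSO; started with pNPP at 0.2–10 Km; initial rates at 404 nm, no-enzyme corrected; Ki and mode by nonlinear fit to competitive, uncompetitive or mixed models, compared by AICc.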

[2] = molecular target: T2, Receptor-type tyrosine-protein phosphatase C (Homo sapiens, UniProt P08575); test: Inhibition of recombinant CD45
T2 sequence (P08575 whole entry): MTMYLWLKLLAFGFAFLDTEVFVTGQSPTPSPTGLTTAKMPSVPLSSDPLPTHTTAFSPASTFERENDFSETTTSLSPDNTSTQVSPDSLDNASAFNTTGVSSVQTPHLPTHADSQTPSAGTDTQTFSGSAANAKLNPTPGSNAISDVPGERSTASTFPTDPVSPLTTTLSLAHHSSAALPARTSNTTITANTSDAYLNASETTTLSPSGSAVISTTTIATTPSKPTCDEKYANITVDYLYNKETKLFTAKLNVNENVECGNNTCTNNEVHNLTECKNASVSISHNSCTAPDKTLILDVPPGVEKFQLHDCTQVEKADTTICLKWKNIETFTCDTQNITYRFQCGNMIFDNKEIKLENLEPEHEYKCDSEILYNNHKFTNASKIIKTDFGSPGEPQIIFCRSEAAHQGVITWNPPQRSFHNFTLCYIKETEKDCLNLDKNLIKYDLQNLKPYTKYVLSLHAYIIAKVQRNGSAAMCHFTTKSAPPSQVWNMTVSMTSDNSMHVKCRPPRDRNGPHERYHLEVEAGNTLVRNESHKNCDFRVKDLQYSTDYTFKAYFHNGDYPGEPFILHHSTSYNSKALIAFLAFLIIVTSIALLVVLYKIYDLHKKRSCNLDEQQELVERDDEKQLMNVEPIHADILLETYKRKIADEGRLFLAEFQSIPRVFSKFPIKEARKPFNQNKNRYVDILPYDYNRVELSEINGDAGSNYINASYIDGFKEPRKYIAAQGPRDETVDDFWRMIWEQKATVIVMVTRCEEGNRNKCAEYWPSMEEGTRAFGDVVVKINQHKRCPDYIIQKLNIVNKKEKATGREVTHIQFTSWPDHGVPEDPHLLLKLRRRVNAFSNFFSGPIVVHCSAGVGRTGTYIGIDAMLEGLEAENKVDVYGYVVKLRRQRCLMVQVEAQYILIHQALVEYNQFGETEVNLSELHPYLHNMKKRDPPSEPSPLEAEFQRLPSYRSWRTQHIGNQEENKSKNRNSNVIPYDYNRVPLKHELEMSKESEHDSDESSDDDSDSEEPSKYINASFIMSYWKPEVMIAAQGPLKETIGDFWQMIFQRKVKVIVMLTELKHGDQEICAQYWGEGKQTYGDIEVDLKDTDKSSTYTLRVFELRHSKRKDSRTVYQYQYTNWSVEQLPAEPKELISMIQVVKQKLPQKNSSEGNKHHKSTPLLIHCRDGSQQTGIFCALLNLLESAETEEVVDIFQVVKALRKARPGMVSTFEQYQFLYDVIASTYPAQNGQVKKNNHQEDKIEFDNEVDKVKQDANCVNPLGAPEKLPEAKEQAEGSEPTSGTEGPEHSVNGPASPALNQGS

[3] = molecular target: T3, Tyrosine-protein phosphatase non-receptor type 1 (Homo sapiens, UniProt P18031); test: Inhibition of recombinant PTP1B
T3 sequence (P18031 whole entry): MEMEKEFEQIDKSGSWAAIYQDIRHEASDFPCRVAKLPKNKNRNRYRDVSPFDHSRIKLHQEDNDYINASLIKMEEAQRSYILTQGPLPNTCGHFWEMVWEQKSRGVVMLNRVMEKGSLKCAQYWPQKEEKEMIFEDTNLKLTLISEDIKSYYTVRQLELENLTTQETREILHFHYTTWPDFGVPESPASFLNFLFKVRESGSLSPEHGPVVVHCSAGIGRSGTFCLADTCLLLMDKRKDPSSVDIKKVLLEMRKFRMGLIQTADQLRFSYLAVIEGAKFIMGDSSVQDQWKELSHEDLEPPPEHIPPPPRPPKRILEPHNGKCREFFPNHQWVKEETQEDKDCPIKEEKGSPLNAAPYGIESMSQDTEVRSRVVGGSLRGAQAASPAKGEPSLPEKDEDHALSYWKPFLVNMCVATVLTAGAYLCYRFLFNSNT

HeLa [4] = test: Antiproliferative activity against human HeLa cells at 20 uM after 24 hrs by [3H]thymidine incorporation assay relative to control; format: functional
Summary of the method: (§1)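 5×10^4 cells in DMEM complete medium exposed 24 h to 20 μM inhibitor or DMSO vehicle; [3H]thymidine ([…]) added for final 4 h, cells harvested onto glass fiber filters, radioactivity by scintillation counting; expressed relative to DMSO control; mean ± SD of three independent experiments.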

[5] = molecular target: T4, Dual specificity protein phosphatase 1 (Homo sapiens, UniProt P28562); test: Inhibition of recombinant MKP1
T4 sequence (P28562 whole entry): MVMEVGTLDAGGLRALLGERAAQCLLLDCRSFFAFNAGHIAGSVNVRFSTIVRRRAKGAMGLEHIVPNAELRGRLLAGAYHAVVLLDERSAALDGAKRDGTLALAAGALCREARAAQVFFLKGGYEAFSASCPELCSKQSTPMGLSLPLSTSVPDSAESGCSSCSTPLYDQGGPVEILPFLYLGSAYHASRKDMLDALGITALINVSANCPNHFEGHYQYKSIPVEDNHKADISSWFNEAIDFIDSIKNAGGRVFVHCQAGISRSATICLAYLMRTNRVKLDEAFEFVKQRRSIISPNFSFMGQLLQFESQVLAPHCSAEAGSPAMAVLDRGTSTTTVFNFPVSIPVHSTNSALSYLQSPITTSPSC

[6] = molecular target: T5, M-phase inducer phosphatase 1 (Homo sapiens, UniProt P30304); test: Inhibition of recombinant Cdc25a
T5 sequence (P30304 whole entry): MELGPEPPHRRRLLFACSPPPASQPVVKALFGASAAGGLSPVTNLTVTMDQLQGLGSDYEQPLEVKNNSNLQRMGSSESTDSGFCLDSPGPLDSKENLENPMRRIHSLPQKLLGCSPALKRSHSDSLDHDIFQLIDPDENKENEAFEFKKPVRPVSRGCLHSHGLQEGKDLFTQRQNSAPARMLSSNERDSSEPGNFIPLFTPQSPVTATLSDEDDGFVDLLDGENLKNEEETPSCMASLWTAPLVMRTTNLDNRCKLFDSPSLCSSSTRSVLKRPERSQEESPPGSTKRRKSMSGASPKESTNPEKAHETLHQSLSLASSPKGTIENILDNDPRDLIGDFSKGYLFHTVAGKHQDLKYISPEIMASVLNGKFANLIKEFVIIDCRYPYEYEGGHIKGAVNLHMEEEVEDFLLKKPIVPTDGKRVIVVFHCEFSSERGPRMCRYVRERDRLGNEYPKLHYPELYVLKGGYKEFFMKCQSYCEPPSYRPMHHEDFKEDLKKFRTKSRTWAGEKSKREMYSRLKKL

Ca-Ski [7] = test: Antiproliferative activity against human CaSki cells at 20 uM after 24 hrs by [3H]thymidine incorporation assay relative to control; format: functional; summary of the method: as §1
[8] = molecular target: T6, Tyrosine-protein phosphatase non-receptor type 7 (Homo sapiens, UniProt P35236); test: Inhibition of recombinant HePTP
T6 sequence (P35236 whole entry): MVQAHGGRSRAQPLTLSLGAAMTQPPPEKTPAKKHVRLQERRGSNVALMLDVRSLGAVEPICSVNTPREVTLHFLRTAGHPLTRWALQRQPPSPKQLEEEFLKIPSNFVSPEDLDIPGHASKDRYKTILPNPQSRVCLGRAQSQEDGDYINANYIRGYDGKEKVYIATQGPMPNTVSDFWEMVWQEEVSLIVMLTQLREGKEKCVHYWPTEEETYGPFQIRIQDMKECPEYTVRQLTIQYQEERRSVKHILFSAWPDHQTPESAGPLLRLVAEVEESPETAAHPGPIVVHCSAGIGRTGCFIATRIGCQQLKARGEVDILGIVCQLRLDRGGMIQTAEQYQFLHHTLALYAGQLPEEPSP

HeLa [9] = test: Antiproliferative activity against human HeLa cells at 20 uM after 24 hrs by Trypan blue assay; format: functional
Summary of the method: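 10^5 cells (HeLa in DMEM/10% FCS; primary normal keratinocytes from hysterectomy tissue, trypsin-EDTA dispersed, in K-SFM with EGF, pituitary hormone) treated 24 h with 20 μM inhibitor or DMSO; trypsinized and counted with trypan blue in a counting chamber; cell numbers as percentage of DMSO control; mean ± SD, three independent experiments.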

[10] = molecular target: T1, Dual specificity protein phosphatase 3; test: Inhibition of recombinant vaccina H1-related phosphatase
HeLa [11] = test: Induction of apoptosis in human HeLa cells assessed as apoptotic cells at 20 uM after 24 hrs by annexin V/propidium iodide based flow cytometry; format: functional, cell-based
Summary of the method: (§2)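 10^5 cells in DMEM/10% FCS incubated 24 h with 20 μM inhibitor or DMSO, trypsinized; half of cells stained with AnnexinV-FITC and propidium iodide, analysed by flow cytometry; live cells taken as AnnexinV- and PI-negative; mean ± SD from three independent experiments.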

Ca-Ski [12] = test: Induction of apoptosis in human CaSki cells assessed as apoptotic cells at 20 uM after 24 hrs by annexin V/propidium iodide based flow cytometry; format: functional, cell-based; summary of the method: as §2

O=C1C(Cl)=C/C(=N\S(=O)(=O)c2ccc(Cl)cc2)C(Cl)=C1Cl
Ki [1]: 13.4 µM

O=C(/C=C/c1ccco1)/C=C/c1ccc(-c2ccc(Cl)c(Cl)c2)o1
Ki [1]: 15.9 µM

O=C1/C(=C/c2cn(-c3ccccc3)nc2-c2ccc(S(=O)(=O)N3CCCCC3)cc2)SC(=S)N1CCS(=O)(=O)O
IC50 [2]: 1.8 µM
IC50 [3]: 2.2 µM
Activity (HeLa [4]): <=30%
IC50 [5]: 2.8 µM
IC50 [6]: > 10 µM
Activity (Ca-Ski [7]): >50%
IC50 [8]: 2.4 µM
Activity (HeLa [9]): Active

O=C(O)c1cccc(-c2ccc(/C=N/Nc3ccc([N+](=O)[O-])cn3)o2)c1
Ki [1]: 13.8 µM

CCOC(=O)c1[nH]nc2c1C(=O)N(c1ccc(Br)cc1)C2=O
Ki [1]: 2.64 µM

O=C1NC(=S)/C(=C/c2ccc(-c3ccc([N+](=O)[O-])cc3)o2)S1
Ki [1]: 1.86 µM

C=CCN1C(=O)/C(=C\C=C\c2ccco2)C(=O)NC1=S (mixture of isomers)
Ki [1]: 15.8 µM

O=C1NC(=O)N(c2cccc(Br)c2)C(=O)/C1=C/c1ccc(-c2ccc(C(=O)O)cc2)o1 (mixture of isomers)
Ki [1]: 16.2 µM

O=C1NC(=S)N(c2cccc(Cl)c2)C(=O)/C1=C\c1ccc[nH]1 (mixture of isomers)
Ki [1]: 3.49 µM

O=C1c2cccc3c4ccccc4n(c23)C(=O)C1(O)O
Ki [1]: 13.8 µM

Cc1cc(Br)c(-c2ccc(/C=C3\NC(=S)NC3=O)o2)cc1C
Ki [1]: 3.19 µM

Cc1ccc(C)n1-c1ccc(C(=O)O)c(O)c1
Ki [1]: 12.8 µM

O=C1/C(=C/c2cn(-c3ccccc3)nc2-c2ccc(Cl)cc2)SC(=S)N1CCS(=O)(=O)O
IC50 [10]: 1.8 µM

O=C1/C(=C/c2cn(-c3ccccc3)nc2-c2ccc(OCc3ccccc3)cc2)SC(=S)N1CCS(=O)(=O)O
IC50 [3]: 1.8 µM
Activity (HeLa [4]): <=30%
Activity (Ca-Ski [7]): >50%
IC50 [8]: 1.5 µM
Activity (HeLa [9]): Active

Cc1ccc(C)n1-c1ccc(SCC(=O)O)cc1
Ki [1]: 2.09 µM

COc1ccc(OC)c2c1C(=O)c1ccccc1C2=O [1,4-DIMETHOXYANTHRAQUINONE]
Ki [1]: 3.07 µM

COc1ccc(-c2nn(-c3ccccc3)cc2/C=C2\SC(=S)N(CCS(=O)(=O)O)C2=O)cc1
IC50 [10]: 1.8 µM

O=C(O)C(Cc1ccccc1)N1C(=O)/C(=C/C=C/c2ccccc2)SC1=S (stereo not drawn)
Ki [1]: 2.01 µM

O=C1/C(=C/c2ccc(-c3cccc(Cl)c3)o2)SC(=S)N1CCS(=O)(=O)O
Ki [1]: 3.13 µM

S=C(Nc1ccc2c(c1)oc1ccccc12)Nc1cccc2ccccc12
Ki [1]: 2.94 µM

O=C1NC(=S)N(c2ccc(F)cc2)C(=O)/C1=C/c1ccc(Br)o1
Ki [1]: 12.1 µM

O=C1/C(=C/c2cn(-c3ccccc3)nc2-c2ccc(S(=O)(=O)N3CCOCC3)cc2)SC(=S)N1CCS(=O)(=O)O
IC50 [10]: 2.4 µM

O=C1/C(=C/c2cn(-c3ccccc3)nc2-c2ccc(OCc3ccccc3F)cc2)SC(=S)N1CCS(=O)(=O)O
Activity (HeLa [11]): inactive
IC50 [2]: 0.5 µM
IC50 [3]: 0.42 µM
Activity (HeLa [4]): 58%
IC50 [5]: 0.52 µM
IC50 [6]: 2.8 µM
Activity (Ca-Ski [12]): inactive
Activity (Ca-Ski [7]): 74%
IC50 [8]: 0.87 µM
Activity (HeLa [9]): >50%

O=C(/C=C/c1ccc(-c2ccccc2[N+](=O)[O-])o1)Nc1ccc(-c2nc3ccccc3o2)cc1
Ki [1]: 1.76 µM

CC1=C(C#N)c2nc(N)c(C#N)c(C)c2/C1=C/c1ccc(-c2ccc(C(=O)O)c(Cl)c2)o1
Ki [1]: 3.87 µM

COc1ccc(N2C(=O)/C(=C/c3ccc(I)o3)C(=O)NC2=S)cc1 (mixture of isomers)
Ki [1]: 4.44 µM

O=C1/C(=C/c2cn(-c3ccccc3)nc2-c2ccc(OCc3ccccc3Cl)cc2)SC(=S)N1CCS(=O)(=O)O
Activity (HeLa [11]): inactive
IC50 [2]: 0.3 µM
IC50 [3]: 0.59 µM
IC50 [10]: 0.071 µM
Activity (HeLa [4]): <=30%
IC50 [5]: 0.47 µM
IC50 [6]: 3.4 µM
Activity (Ca-Ski [12]): inactive
Activity (Ca-Ski [7]): >50%
IC50 [8]: 1.2 µM
Activity (HeLa [9]): Active

Cc1ccc(-c2nn(-c3ccccc3)cc2/C=C2\SC(=S)N(CCS(=O)(=O)O)C2=O)cc1
IC50 [10]: 3.1 µM
